Test results reported in ChEMBL document CHEMBL1151959, “Identification and biological evaluation of a series of 1H-benzo[de]isoquinoline-1,3(2H)-diones as hepatitis C virus NS5B polymerase inhibitors” (J Med Chem, 2009).
In brackets after ≈: the same amount, converted by molar mass. Values belong to the molecule of their own block, whether it stands above or below them. Activity calls are given as the source filed them. No cut-off for these calls is given here.

What was measured:
[1] = Inhibition of HCV2b.2 NS5B Cdelta21 RNA dependent RNA polymerase; set-up: species or system Hepacivirus hominis, 2b.2
Procedure, shortened: (§1)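 Truncated ΔC21 NS5B RdRp from the HCV genotype 1b BK strain or the genotype 2b 2b.2 strain. Values are the mean of two or more experiments, with SD within 30% of the mean.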

[2] = test system: Hepatitis C virus; experiment: Antiviral activity against HCV1b Con1 infected in human Huh7 clone HBI10A cells expressing HEPREP 1b replicon by cell-ELISA assay; assay type: functional, organism-based, Hepacivirus hominis; settings: isolate Con1, Huh-7
[3] = Inhibition of HCV1b BK NS5B Cdelta21 RNA dependent RNA polymerase; set-up: species or system Hepatitis C virus (isolate BK); procedure, shortened: as §1
[4] = Cytotoxicity against human HuH7 cells by MTT assay; assay type: cell-based; settings: Huh-7 cells
[5] = test system: Hepatitis C virus; experiment: Antiviral activity against HCV1b Con1 infected in human Huh7 cells by replicon cell-ELISA assay; settings: isolate Con1, Huh-7
[6] = test system: Hepatitis C virus; experiment: Antiviral activity against HCV H77-1a infected in human Huh7 cells by replicon cell-ELISA assay; settings: genotype 1a H77, Huh-7
[7] = Inhibition of HCV1a RB5 NS5B Cdelta21 RNA dependent RNA polymerase; set-up: species or system Hepatitis C virus subtype 1a
[8] = Inhibition of HCV4a NS5B Cdelta21 RNA dependent RNA polymerase; set-up: species or system Hepatitis C virus subtype 4a
[9] = Inhibition of HIV reverse transcriptase; set-up: species or system Human immunodeficiency virus
[10] = Volume of distribution at steady state in rat at 3 mg/kg, iv; assay type: ADME, organism-based; set-up: dose 3 mg/kg, route intravenous; settings: in vivo, read-out: Vdss
[11] = Elimination half life in rat at 3 mg/kg, iv; assay type: ADME, organism-based; set-up: dose 3 mg/kg, route intravenous; settings: in vivo
[12] = test system: Hepatitis C virus (isolate BK); experiment: Inhibition of HCV1b BK NS5B Cdelta21 RNA dependent RNA polymerase in pre-elongation phase assessed as residual enzyme activity at 6.4 uM to 3 nM preincubated for 15 mins with polyA oligoU18 RNA in room temperature
Procedure, shortened: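 ΔC21-1b polymerase (20 nM) with polyA/oligoU18 RNA, preincubated 15 min at room temperature before compound addition or not preincubated. Compound titrated 3 nM to 6.4 μM. Residual activity measured.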

[13] = test system: Hepatitis C virus (isolate BK); experiment: Inhibition of HCV1b BK NS5B Cdelta21 RNA dependent RNA polymerase in pre-elongation phase assessed as residual enzyme activity at 1 uM preincubated for 120 mins with polyA oligoU18 RNA in room temperature
Procedure, shortened: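 Preincubation time course: ΔC21-1b enzyme and polyA/oligoU18 RNA preincubated 0 to 120 min before adding compound at 1 μM. Residual polymerase activity measured.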

[14] = Clearance in rat at 3 mg/kg, iv; assay type: ADME, organism-based; set-up: dose 3 mg/kg, route intravenous; settings: in vivo
[15] = Lipophilicity, log D of the compound; assay type: physicochemical; settings: octanol/water
[16] = Inhibition of HCV6a NS5B Cdelta21 RNA dependent RNA polymerase; set-up: species or system Hepatitis C virus subtype 6a
Procedure, shortened: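 Purified ΔC21-truncated NS5B RNA-dependent RNA polymerase from HCV genotype 6a, run alongside enzymes from the other major genotypes. Each value is the mean of two or more separate experiments, with SD within ±30% of the mean.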

[17] = test system: Hepatitis C virus; experiment: Antiviral activity against HCV1b BK infected in human H2B2 cells expressing HEPREP 2b replicon by cell-ELISA assay
[18] = biological target: Genome polyprotein (GB virus-B, UniProt Q69422); experiment: Inhibition of Hepatitis GB virus B NS5B RNA dependent RNA polymerase
[19] = Inhibition of HCV3a.7 NS5B Cdelta21 RNA dependent RNA polymerase; set-up: species or system Hepacivirus hominis, 3a.7
[20] = test system: Hepatitis C virus (isolate BK); experiment: Inhibition of HCV1b BK NS5B Cdelta21 RNA dependent RNA polymerase in pre-elongation phase assessed as residual activity at 1 uM to 0.1 nM preincubated for 5 mins with polyA oligoU18 RNA in room temperature in presence of heparin
Procedure, shortened: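 Single-cycle conditions: ΔC21-1b enzyme and polyA/oligoU18 RNA preincubated 5 min, then compound added from 0.1 nM to 1 μM. Elongation started with 3H-UTP plus heparin (50 ng/μL) to trap free enzyme. Residual polymerase activity measured.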

[21] = Oral bioavailability in rat at 3 mg/kg; assay type: ADME, organism-based; settings: in vivo
[22] = Solubility of the compound; assay type: physicochemical
[23] = test system: Hepatitis C virus; experiment: Antiviral activity against HCV 2b.2 infected in human Huh7 cells by replicon cell-ELISA assay; settings: 2b.2, Huh-7
[24] = AUC in rat at 3 mg/kg, po; assay type: ADME, organism-based; set-up: dose 3 mg/kg, route oral; settings: plasma
Procedure, shortened: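 Single oral dose of 3 mg/kg given to rats. Compound concentrations were measured in plasma, and AUC was taken from the plasma exposure after oral dosing. The same rat study also included an iv administration arm.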

[25] = Inhibition of DNA polymerase 1 Klenow fragment
[26] = Inhibition of Bovine viral diarrhea virus 1 RNA-dependent RNA polymerase
[27] = test system: Hepatitis C virus; experiment: Antiviral activity against HCV1b BK infected in human Huh7 cells by replicon cell-ELISA assay; settings: Huh-7
[28] = Inhibition of HCV2a.4 NS5B Cdelta21 RNA dependent RNA polymerase; set-up: species or system Hepacivirus hominis, 2a.4
[29] = Cmax in rat at 3 mg/kg, po after 0.7 hrs; assay type: ADME, organism-based; set-up: dose 3 mg/kg, route oral; settings: in vivo
[30] = Inhibition of HCV1b BK NS5B Cdelta21 RNA dependent RNA polymerase Thumb site 2 R501E mutant; set-up: species or system Hepatitis C virus (isolate BK)
[31] = biological target: RNA-directed RNA polymerase (Hepacivirus hominis, UniProt O39930, M423K); experiment: Inhibition of HCV1b BK NS5B Cdelta21 RNA dependent RNA polymerase Thumb site 2 M423K mutant; set-up: species or system Hepatitis C virus (isolate BK)
[32] = biological target: RNA-directed RNA polymerase (Hepacivirus hominis, UniProt O39930, M414T); experiment: Inhibition of HCV1b BK NS5B Cdelta21 RNA dependent RNA polymerase Palm site 1 and 2 M414T mutant; set-up: species or system Hepatitis C virus (isolate BK)
[33] = biological target: RNA-directed RNA polymerase (Hepacivirus hominis, UniProt O39930, P495A); experiment: Inhibition of HCV1b BK NS5B Cdelta21 RNA dependent RNA polymerase Thumb site 1 P495A mutant; set-up: species or system Hepatitis C virus (isolate BK)

SMILES: CNCCNc1ccc2c3c(cccc13)C(=O)N(c1cccc(Br)c1)C2=O
- IC50 [1]: 400 nM
- EC50 [2]: 2000 nM
- IC50 [3]: 130 nM
- CC50 [4]: 1500 nM

SMILES: O=C1c2cccc3c(NCCO)ccc(c23)C(=O)N1c1cccc(Br)c1
- EC50 [5]: 6400 nM
- EC50 [6]: 4700 nM
- IC50 [7]: 64 nM
- IC50 [8]: 540 nM
- IC50 [9]: > 50000 nM
- IC50 [1]: 180 nM
- Vd [10]: 1.1 L/kg
- half-life [11]: 42 min
- Activity [12]: inactive
- Activity [13]: inactive
- clearance [14]: 12 mL/min/kg
- logD [15]: 3.45
- IC50 [16]: 490 nM
- EC50 [17]: 11000 nM
- CC50 [4]: 76000 nM
- IC50 [18]: > 50000 nM
- IC50 [19]: 760 nM
- Activity [20]: Active
- bioavailability [21]: 83%
- solubility [22]: 0.44 µg/mL (≈ 1.07 µM)
- EC50 [23]: 11100 nM
- AUC [24]: 9.7 µM·h
- IC50 [25]: > 50000 nM
- IC50 [26]: > 50000 nM
- EC50 [27]: 4600 nM
- IC50 [28]: 770 nM
- Cmax [29]: 4 µM

SMILES: OCCNc1ccc2c3c(cccc13)CN(c1cccc(Br)c1)C2
- IC50 [1]: > 50000 nM
- IC50 [3]: > 50000 nM

SMILES: O=C1c2cccc3c(NCCO)ccc(c23)C(=O)N1c1ccccc1
- IC50 [1]: > 50000 nM
- IC50 [3]: 1700 nM

SMILES: NS(=O)(=O)c1cccc(N2C(=O)c3cccc4c(NCCO)ccc(c34)C2=O)c1
- IC50 [1]: > 50000 nM
- EC50 [2]: > 50000 nM
- IC50 [3]: 1600 nM
- CC50 [4]: > 50000 nM

SMILES: CC(C)N(c1cc(-c2ccccc2)sc1C(=O)O)C(=O)[C@H]1CC[C@H](C)CC1
- IC50 [30]: 100 nM
- IC50 [1]: > 10000 nM
- EC50 [2]: 1400 nM
- IC50 [31]: > 500 nM
- IC50 [3]: 9 nM
- IC50 [32]: 16 nM
- CC50 [4]: > 50000 nM
- IC50 [33]: 40 nM

SMILES: O=C1c2cccc3cccc(c23)C(=O)N1c1cccc(Br)c1
- IC50 [1]: > 50000 nM
- IC50 [3]: > 50000 nM

SMILES: O=C1c2ccc(NCCO)c3cccc(c23)CN1c1cccc(Br)c1
- IC50 [1]: 3500 nM
- IC50 [3]: 850 nM

SMILES: CN(CCO)c1ccc2c3c(cccc13)C(=O)N(c1cccc(Br)c1)C2=O
- IC50 [1]: 1800 nM
- IC50 [3]: 500 nM

Now from value to molecule, other results behind:

- IC50 [1]: 300 nM
- IC50 [3]: 190 nM
SMILES: Nc1ccc2c3c(cccc13)C(=O)N(c1cccc(Br)c1)C2=O

- IC50 [1]: 124 nM
- IC50 [3]: 24 nM
SMILES: COCCNc1ccc2c3c(cccc13)C(=O)N(c1cccc(Br)c1)C2=O

- IC50 [1]: 110 nM
- EC50 [2]: 3800 nM
- IC50 [3]: 42 nM
SMILES: O=C1c2cccc3c(N[C@H]4CC[C@@H](C(=O)O)CC4)ccc(c23)C(=O)N1c1cccc(Br)c1
- CC50 [4]: > 50000 nM

- IC50 [1]: 120 nM
- EC50 [2]: 1900 nM
- IC50 [3]: 30 nM
SMILES: O=C1c2cccc3c(NC4CCNCC4)ccc(c23)C(=O)N1c1cccc(Br)c1
- CC50 [4]: 3500 nM

- IC50 [1]: 90 nM
- EC50 [2]: 11000 nM
- IC50 [3]: 130 nM
SMILES: CC(C)CNc1ccc2c3c(cccc13)C(=O)N(c1cccc(Br)c1)C2=O
- CC50 [4]: > 50000 nM

- IC50 [1]: 185 nM
- IC50 [3]: 29 nM
SMILES: CCNc1ccc2c3c(cccc13)C(=O)N(c1cccc(Br)c1)C2=O

- IC50 [1]: 43 nM
- EC50 [2]: 2200 nM
- IC50 [3]: < 14 nM
SMILES: O=C1c2cccc3c(NC4CCN(Cc5ccccc5)CC4)ccc(c23)C(=O)N1c1cccc(Br)c1
- CC50 [4]: 5200 nM

- IC50 [1]: 120 nM
- EC50 [2]: > 50000 nM
- IC50 [3]: 66 nM
SMILES: O=C1c2cccc3c(NC4CCCCC4)ccc(c23)C(=O)N1c1cccc(Br)c1
- CC50 [4]: > 50000 nM
